The values that follow come from ChEMBL document CHEMBL2046430, “Synthesis, biological evaluation and molecular docking studies of 3-(1,3-diphenyl-1H-pyrazol-4-yl)-N-phenylacrylamide derivatives as inhibitors of HDAC activity” (Bioorg Med Chem, 2012).

The IC50 is the point on the concentration scale where inhibition reaches its midpoint. A high value points to weaker potency in that assay.

One experiment deals with Histone deacetylase 1 (Homo sapiens, UniProt Q13547). The experiment is described as follows: Inhibition of HDAC1 in human HeLa cell lysate using KI-104 as substrate after 40 mins by fluorescence analysis. In kind it is cell-free.
Sequence of Histone deacetylase 1 (Q13547 whole entry): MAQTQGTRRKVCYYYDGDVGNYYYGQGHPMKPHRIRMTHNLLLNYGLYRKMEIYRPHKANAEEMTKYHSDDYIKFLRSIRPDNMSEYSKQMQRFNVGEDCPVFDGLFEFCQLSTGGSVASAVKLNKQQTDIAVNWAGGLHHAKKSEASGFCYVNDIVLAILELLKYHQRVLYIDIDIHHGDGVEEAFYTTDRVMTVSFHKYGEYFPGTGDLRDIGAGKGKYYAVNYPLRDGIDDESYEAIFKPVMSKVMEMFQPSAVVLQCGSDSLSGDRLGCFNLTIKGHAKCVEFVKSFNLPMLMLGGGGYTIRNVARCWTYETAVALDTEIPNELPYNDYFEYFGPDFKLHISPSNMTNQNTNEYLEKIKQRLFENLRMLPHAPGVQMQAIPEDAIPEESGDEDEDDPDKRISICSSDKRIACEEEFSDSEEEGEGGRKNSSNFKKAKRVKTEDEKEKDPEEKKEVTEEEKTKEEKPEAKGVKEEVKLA
The next experiment concerns HCT-116. Kind of experiment: Antiproliferative activity against human HCT116 cells after 48 hrs by MTT assay. Particulars: HCT-116, 48 h. In kind it is functional, cell-based. The essentials:
(§1)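 Cells grown to log phase in RPMI 1640 + 10% FBS, seeded at 2 × 10^4 cells/mL (100 µL/well) and preincubated 24 h at 37 °C, 5% CO2. Compounds added at preset concentrations; MS275 as positive reference. After 48 h exposure, MTT (2.5 mg/mL in PBS) for 4 h, then SDS–isobutanol–HCl solubilization overnight at 37 °C; OD 570 nm. Triplicate wells per concentration, assays repeated ≥3 times; IC50 reported.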

The next experiment addresses Histone deacetylase 2 (Homo sapiens, UniProt Q92769). The experiment is described as follows: Inhibition of HDAC2 in human HeLa cell lysate using KI-104 as substrate after 40 mins by fluorescence analysis. In kind it is cell-free.
The next experiment concerns A549. The experiment is described as follows: Antiproliferative activity against human A549 cells after 48 hrs by MTT assay. The following applies: A549, 48 h. In kind it is functional, cell-based. The method in brief:
as §1
In general terms: Formazan colour is commonly taken as a measure of viable cells.

In experiment [1] the target is Histone deacetylase (Homo sapiens) (UniProt Q13547+O15379+Q9UBN7+Q92769+Q9UQL6+Q8WUI4+Q9BY41+Q96DB2+P56524+Q9UKV0+Q969S8). Particulars: HCT-116, 0.1 to 0.8 uM.

Activity calls are given as the source filed them. The rule behind the calls is not given here.

Sequence of Histone deacetylase 2 (Q92769 whole entry): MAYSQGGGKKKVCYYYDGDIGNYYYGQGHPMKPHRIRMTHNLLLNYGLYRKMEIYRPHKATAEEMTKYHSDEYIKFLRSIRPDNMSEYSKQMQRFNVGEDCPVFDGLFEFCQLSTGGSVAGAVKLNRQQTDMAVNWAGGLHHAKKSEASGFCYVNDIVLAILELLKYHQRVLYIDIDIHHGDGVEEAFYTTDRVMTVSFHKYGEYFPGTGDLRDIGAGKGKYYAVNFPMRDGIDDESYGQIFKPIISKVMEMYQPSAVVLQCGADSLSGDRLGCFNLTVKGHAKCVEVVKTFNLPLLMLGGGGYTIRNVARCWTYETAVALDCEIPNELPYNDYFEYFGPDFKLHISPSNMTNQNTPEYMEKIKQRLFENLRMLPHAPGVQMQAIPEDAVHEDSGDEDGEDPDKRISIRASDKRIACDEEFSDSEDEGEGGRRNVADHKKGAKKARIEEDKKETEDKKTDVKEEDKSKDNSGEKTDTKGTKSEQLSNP

For `O=C(/C=C\c1cn(-c2ccccc2)nc1-c1ccc([N+](=O)[O-])cc1)Nc1ccc(Cl)cc1`, the half-inhibitory concentration (IC50) at Histone deacetylase 1 stood at 0.46 µM; in the experiment with HCT-116 it was 0.64 µM; at Histone deacetylase 2, 0.57 µM; with A549, 3.72 µM.
Regarding `Cc1ccc(-c2nn(-c3ccccc3)cc2/C=C\C(=O)Nc2ccc(Cl)cc2)cc1`, the IC50 against Histone deacetylase 1 was 3.65 µM; in the experiment on HCT-116, 7.65 µM; at Histone deacetylase 2, 5.86 µM; with A549 it was 15.4 µM.
With `COc1ccc(NC(=O)/C=C\c2cn(-c3ccccc3)nc2-c2ccc(C)cc2)cc1`, the concentration for half-maximal inhibition (IC50) against Histone deacetylase 1 is 4.05 µM; in the experiment with HCT-116 it was 9.81 µM; on Histone deacetylase 2, 6.45 µM; with A549, over 20 µM.
With `COc1ccc(NC(=O)/C=C\c2cn(-c3ccccc3)nc2-c2ccc([N+](=O)[O-])cc2)cc1`, the half-inhibitory concentration (IC50) against Histone deacetylase 1 came out at 1.02 µM; in the experiment with HCT-116 it was 1.08 µM; at Histone deacetylase 2, 1.15 µM; in the experiment with A549, 5.17 µM.
For `Nc1ccccc1NC(=O)c1ccc(CNC(=O)OCc2cccnc2)cc1` [ENTINOSTAT], the half-maximal inhibitory concentration (IC50) in the experiment on HCT-116 and in the experiment with A549 was under 0.1 µM each time.
In the case of `O=C(/C=C\c1cn(-c2ccccc2)nc1-c1ccc(Br)cc1)Nc1ccccc1`, the half-inhibitory concentration (IC50) was 3.43 µM against Histone deacetylase 1, 10.7 µM in the experiment with HCT-116, 6.52 µM against Histone deacetylase 2 and over 20 µM in the experiment on A549.
With `O=C(/C=C\c1cn(-c2ccccc2)nc1-c1ccc(Br)cc1)Nc1ccc(Cl)cc1`, the IC50 is 2.98 µM on Histone deacetylase 1, 8.37 µM with HCT-116, 4.99 µM on Histone deacetylase 2 and 15.8 µM with A549.
On to `O=C(/C=C\c1cn(-c2ccccc2)nc1-c1ccc([N+](=O)[O-])cc1)Nc1ccccc1`, for which the concentration for half-maximal inhibition (IC50) against Histone deacetylase 1 was found to be 0.92 µM; in the experiment on HCT-116, 0.85 µM; on Histone deacetylase 2, 1.15 µM; with A549, 5.18 µM.
Take `Cc1ccc(-c2nn(-c3ccccc3)cc2/C=C\C(=O)Nc2ccc(Br)cc2)cc1`: the concentration for half-maximal inhibition (IC50) amounted to 3.33 µM at Histone deacetylase 1, 7.16 µM in the experiment on HCT-116, 5.02 µM on Histone deacetylase 2 and 11.8 µM in the experiment on A549.
As to `COc1ccc(-c2nn(-c3ccccc3)cc2/C=C\C(=O)Nc2ccc(Br)cc2)cc1`, the IC50 on Histone deacetylase 1 stood at 1.05 µM; with HCT-116, 1.53 µM; on Histone deacetylase 2, 2.17 µM; with A549, 7.47 µM.
As to `COc1ccc(-c2nn(-c3ccccc3)cc2/C=C\C(=O)Nc2ccccc2)cc1`, the concentration for half-maximal inhibition (IC50) at Histone deacetylase 1 came to 1.76 µM; in the experiment with HCT-116, 2.09 µM; on Histone deacetylase 2, 2.67 µM; in the experiment on A549, 9.85 µM.
For `Cc1ccc(-c2nn(-c3ccccc3)cc2/C=C\C(=O)Nc2ccccc2)cc1` the same measures were 4.06 µM, 10.4 µM, 8.75 µM and 16.1 µM.
For `COc1ccc(NC(=O)/C=C\c2cn(-c3ccccc3)nc2-c2ccc(OC)cc2)cc1` the same measures were 1.73 µM, 2.12 µM, 3.02 µM and 8.59 µM.
Turning to `O=C(/C=C\c1cn(-c2ccccc2)nc1-c1ccc([N+](=O)[O-])cc1)Nc1ccc(Br)cc1`, the inhibition result in experiment [1] was “inactive”. For the same molecule, the IC50 against Histone deacetylase 1 amounted to 0.42 µM; in the experiment with HCT-116 it was 0.62 µM; on Histone deacetylase 2, 0.55 µM; with A549, 3.71 µM.
For the molecule `COc1ccc(-c2nn(-c3ccccc3)cc2/C=C\C(=O)Nc2ccc(Cl)cc2)cc1`, the concentration for half-maximal inhibition (IC50) against Histone deacetylase 1 was determined as 1.09 µM; in the experiment with HCT-116, 1.56 µM; against Histone deacetylase 2, 2.36 µM; with A549, 8.04 µM.
On to `COc1ccc(NC(=O)/C=C\c2cn(-c3ccccc3)nc2-c2ccc(Br)cc2)cc1`, for which the IC50 at Histone deacetylase 1 was 3.31 µM; in the experiment with HCT-116, 9.69 µM; on Histone deacetylase 2, 5.35 µM; in the experiment with A549, over 20 µM.
Turning to `O=C(/C=C\c1cn(-c2ccccc2)nc1-c1ccc(Br)cc1)Nc1ccc(Br)cc1`, the IC50 came to 2.83 µM on Histone deacetylase 1, 8.16 µM in the experiment on HCT-116, 4.87 µM against Histone deacetylase 2 and 12.2 µM in the experiment on A549.
